Results reported in ChEMBL document CHEMBL1132631, “Comparison of four 64Cu-labeled somatostatin analogues in vitro and in a tumor-bearing rat model: evaluation of new derivatives for positron emission tomography imaging and targeted radiotherapy” (J Med Chem, 1999).

Assays:
Rattus norvegicus [1] = organism: Rattus norvegicus; assay: The percent block of uptake of [64Cu]-TETA-Y3-TATE in somatostatin-rich tissues by a co-injection of compound; type: functional
Summary of the method: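 In CA20948 tumor-bearing Lewis rats, [⁶⁴Cu]TETA-Y3-TATE (5.4 μCi, 5 ng) was given i.v. by tail vein, either alone or co-injected with 150 μg of unlabeled competing peptide. All groups were killed at 1 h. Tissues were excised, weighed and γ-counted, with decay correction, to give %ID/g.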

Rattus norvegicus [2] = organism: Rattus norvegicus; assay: The pancreatic uptake of [64Cu]-TETA-Y3-TATE in somatostatin-rich (ID/g) tissues by a co-injection of compound at 1 h

C[C@H](O)[C@H](NC(=O)[C@H]1CSSC[C@H](NC(=O)[C@H](N)Cc2ccccc2)C(=O)N[C@@H](Cc2ccc(O)cc2)C(=O)N[C@@H](Cc2c[nH]c3ccccc23)C(=O)N[C@@H](CCCCN)C(=O)N[C@H]([C@H](C)O)C(=O)N1)C(=O)O
Block (Rattus norvegicus [1]): > 90% | Uptake (Rattus norvegicus [2]): 0.15 %ID/g
